Results taken from ChEMBL document CHEMBL5058577, “EUbOPEN Chemogenomics Library 2 (Multiplex)” (2022).

Tested on: U2OS
Assay: Multiplex assay against U2OS
Type: toxicity, cell-based
Details: human
Method in brief: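 Imaging took place on a CQ1 microscope at 37°C and 5% CO2 once compound had been added to live cells stained at seeding with Hoechst33342, BioTracker Green Microtubule Cytoskeleton Dye, MitoTracker Red and Annexin V Alexa Fluor 680. CellPathfinder machine-learning gating classed cells as Hoechst high-intensity objects or normal cells, classed normal cells as having healthy, pyknosed or fragmented nuclei, and classed pyknosed cells as mitotic or apoptotic. Tubulin, mitochondrial-mass and membrane-permeability phenotypes are per cents of the healthy-nucleus cells.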

[1] = 12 h, 1 µM, compound concentration 1 uM, replicate 1
[2] = 12 h, 1 µM, compound concentration 1 uM, replicate 2
[3] = 12 h, 10 µM, compound concentration 10 uM, replicate 1
[4] = 12 h, 10 µM, compound concentration 10 uM, replicate 2
[5] = 24 h, 1 µM, compound concentration 1 uM, replicate 1
[6] = 24 h, 1 µM, compound concentration 1 uM, replicate 2
[7] = 24 h, 10 µM, compound concentration 10 uM, replicate 1
[8] = 24 h, 10 µM, compound concentration 10 uM, replicate 2
[9] = 48 h, 1 µM, compound concentration 1 uM, replicate 1
[10] = 48 h, 1 µM, compound concentration 1 uM, replicate 2
[11] = 48 h, 10 µM, compound concentration 10 uM, replicate 1
[12] = 48 h, 10 µM, compound concentration 10 uM, replicate 2

CN(C)C(=O)Cn1cc(-c2ccc(-c3cncc4ccccc34)cc2)cn1
Population Apoptotic (%) [1]: 68%
Population Fragmented Nuclei (%) [1]: 22%
Population Healthy Nuclei (%) [1]: 68%
Population Hoechst High Intensity Objects (%) [1]: 3%
Population Membrane Permeable-Phenotype (%) [1]: 8%
Population Mitochondria Different-Phenotype (%) [1]: 4%
Population Mitotic Cells (%) [1]: 31%
Population Normal (%) [1]: 96%
Population Pyknosed Nuclei (%) [1]: 9%
Population Tubulin-Different-Phenotype (%) [1]: 5%
Total Cell Count [1]: 240
Population Apoptotic (%) [2]: 69%
Population Fragmented Nuclei (%) [2]: 18%
Population Healthy Nuclei (%) [2]: 69%
Population Hoechst High Intensity Objects (%) [2]: 0%
Population Membrane Permeable-Phenotype (%) [2]: 6%
Population Mitochondria Different-Phenotype (%) [2]: 2%
Population Mitotic Cells (%) [2]: 30%
Population Normal (%) [2]: 99%
Population Pyknosed Nuclei (%) [2]: 11%
Population Tubulin-Different-Phenotype (%) [2]: 3%
Total Cell Count [2]: 110
Population Apoptotic (%) [3]: 66%
Population Fragmented Nuclei (%) [3]: 21%
Population Healthy Nuclei (%) [3]: 67%
Population Hoechst High Intensity Objects (%) [3]: 5%
Population Membrane Permeable-Phenotype (%) [3]: 20%
Population Mitochondria Different-Phenotype (%) [3]: 12%
Population Mitotic Cells (%) [3]: 33%
Population Normal (%) [3]: 94%
Population Pyknosed Nuclei (%) [3]: 10%
Population Tubulin-Different-Phenotype (%) [3]: 14%
Total Cell Count [3]: 205
Population Apoptotic (%) [4]: 100%
Population Fragmented Nuclei (%) [4]: 18%
Population Healthy Nuclei (%) [4]: 75%
Population Hoechst High Intensity Objects (%) [4]: 3%
Population Membrane Permeable-Phenotype (%) [4]: 22%
Population Mitochondria Different-Phenotype (%) [4]: 19%
Population Mitotic Cells (%) [4]: 0%
Population Normal (%) [4]: 96%
Population Pyknosed Nuclei (%) [4]: 5%
Population Tubulin-Different-Phenotype (%) [4]: 23%
Total Cell Count [4]: 98
Population Apoptotic (%) [5]: 100%
Population Fragmented Nuclei (%) [5]: 21%
Population Healthy Nuclei (%) [5]: 69%
Population Hoechst High Intensity Objects (%) [5]: 3%
Population Membrane Permeable-Phenotype (%) [5]: 5%
Population Mitochondria Different-Phenotype (%) [5]: 2%
Population Mitotic Cells (%) [5]: 0%
Population Normal (%) [5]: 96%
Population Pyknosed Nuclei (%) [5]: 8%
Population Tubulin-Different-Phenotype (%) [5]: 4%
Total Cell Count [5]: 278
Population Apoptotic (%) [6]: 90%
Population Fragmented Nuclei (%) [6]: 15%
Population Healthy Nuclei (%) [6]: 76%
Population Hoechst High Intensity Objects (%) [6]: 1%
Population Membrane Permeable-Phenotype (%) [6]: 8%
Population Mitochondria Different-Phenotype (%) [6]: 6%
Population Mitotic Cells (%) [6]: 9%
Population Normal (%) [6]: 98%
Total Cell Count [6]: 127
Population Apoptotic (%) [7]: 54%
Population Fragmented Nuclei (%) [7]: 25%
Population Healthy Nuclei (%) [7]: 64%
Population Hoechst High Intensity Objects (%) [7]: 3%
Population Membrane Permeable-Phenotype (%) [7]: 19%
Population Mitochondria Different-Phenotype (%) [7]: 9%
Population Mitotic Cells (%) [7]: 45%
Population Normal (%) [7]: 96%
Population Pyknosed Nuclei (%) [7]: 9%
Population Tubulin-Different-Phenotype (%) [7]: 10%
Total Cell Count [7]: 244
Population Apoptotic (%) [8]: 80%
Population Fragmented Nuclei (%) [8]: 11%
Population Healthy Nuclei (%) [8]: 84%
Population Hoechst High Intensity Objects (%) [8]: 2%
Population Membrane Permeable-Phenotype (%) [8]: 16%
Population Mitochondria Different-Phenotype (%) [8]: 15%
Population Mitotic Cells (%) [8]: 20%
Population Normal (%) [8]: 97%
Population Pyknosed Nuclei (%) [8]: 4%
Population Tubulin-Different-Phenotype (%) [8]: 14%
Total Cell Count [8]: 110
Population Apoptotic (%) [9]: 87%
Population Fragmented Nuclei (%) [9]: 18%
Population Healthy Nuclei (%) [9]: 69%
Population Hoechst High Intensity Objects (%) [9]: 2%
Population Membrane Permeable-Phenotype (%) [9]: 6%
Population Mitochondria Different-Phenotype (%) [9]: 3%
Population Mitotic Cells (%) [9]: 12%
Population Normal (%) [9]: 97%
Population Pyknosed Nuclei (%) [9]: 12%
Population Tubulin-Different-Phenotype (%) [9]: 4%
Total Cell Count [9]: 333
Population Apoptotic (%) [10]: 88%
Population Fragmented Nuclei (%) [10]: 20%
Population Healthy Nuclei (%) [10]: 67%
Population Hoechst High Intensity Objects (%) [10]: 3%
Population Membrane Permeable-Phenotype (%) [10]: 12%
Population Mitochondria Different-Phenotype (%) [10]: 9%
Population Mitotic Cells (%) [10]: 11%
Population Normal (%) [10]: 96%
Population Pyknosed Nuclei (%) [10]: 11%
Population Tubulin-Different-Phenotype (%) [10]: 9%
Total Cell Count [10]: 163
Population Apoptotic (%) [11]: 74%
Population Fragmented Nuclei (%) [11]: 22%
Population Healthy Nuclei (%) [11]: 62%
Population Hoechst High Intensity Objects (%) [11]: 2%
Population Membrane Permeable-Phenotype (%) [11]: 15%
Population Mitochondria Different-Phenotype (%) [11]: 8%
Population Mitotic Cells (%) [11]: 25%
Population Normal (%) [11]: 97%
Population Pyknosed Nuclei (%) [11]: 14%
Population Tubulin-Different-Phenotype (%) [11]: 8%
Total Cell Count [11]: 302
Population Apoptotic (%) [12]: 92%
Population Fragmented Nuclei (%) [12]: 21%
Population Healthy Nuclei (%) [12]: 68%
Population Membrane Permeable-Phenotype (%) [12]: 20%
Population Mitochondria Different-Phenotype (%) [12]: 14%
Population Mitotic Cells (%) [12]: 7%
Population Pyknosed Nuclei (%) [12]: 9%
Population Tubulin-Different-Phenotype (%) [12]: 16%
Total Cell Count [12]: 149
